An excerpt weighted towards active compounds, which were near 12% of everything screened.
ABCG2 inh = human ABCG2 inhibition, ABCB1 as counter-screen. IgMXP3 cells, JC-1 efflux, flow cytometry. Q9UNQ0. inhibition, % at 6.6 µM. 190,000 compounds, 0.1% hits;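 active = inhibition above 80%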;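 note: 0% = DMSO and 100% = nicardipine control wells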
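Measure – % inhibition of efflux relative to nicardipine and DMSO · Test system – ABCG2 IgMXP3 and barcoded ABCB1 CCRF-Adr cell mix · Control set – nicardipine as high control, DMSO as low control · Compound – one concentration, 6.6 µM final · Signal – flow cytometry of retained JC-1 fluorescence · Timing – 10 min exposure at 25 °C with rotation, no wash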
WT yeast gro inh = growth inhibition of WT yeast, mitochondrial fusion screen; mitochondrial fusion phenotypic screen, WT strain; inhibition, % at 10 µM; 190,000 compounds, 2.1% hits; in the data active = inhibition above about 58%; tested in S. cerevisiae
RAM network inh = blocks the yeast RAM network. 190,000 compounds, 1.8% hits. S. cerevisiae dse1pr::URA3 reporter, 5-FOA growth OD615, 2 d; analog-sensitive cbk1-as2 kinase mutant strain. inhibition, % at 50 µM;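 active = inhibition above a set limit, 3 SD over mean compound inhibition, cut at about 8.4% in these data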;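 note: 0% = DMSO-only wells with no growth and 100% = 10 µM 1-NA-PP1 full growth; inhibition rescues growth on 5-FOA so higher OD means more RAM inhibition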
ABCB1 inh = human ABCB1 inhibition, ABCG2 as counter-screen; 190,000 compounds, 0.067% hits; CCRF-Adr cells, JC-1 efflux, flow cytometry; inhibition, % at 6.6 µM; P08183; AID 1326; in the data active = inhibition above about 40%;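 note: 0% = vehicle and 100% = reference inhibitor; higher value means more JC-1 retained so stronger ABCB1 efflux block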
L major viab = Leishmania major promastigote growth inhibition; Leishmania major promastigotes, resazurin fluorescence viability; inhibition, % at 10 µM; 200,000 compounds, 9% hits; AID 1063; in the data active = inhibition above about 50%;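 note: promastigotes grown with compound for 44 hours at 28 °C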
RAM 5-FOA = RAM network inhibitors in efflux-deficient yeast. shares compounds with RAM network inh. S. cerevisiae efflux-deficient reporter strain, 5-FOA growth OD615, 2 days. max inhibition, %. 1,200 tested, under 10 active; call rule not given here;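 note: plate controls were vehicle for no effect and reference inhibitor for full effect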
* hit, by the source's call; / = no result shown.

SMILES	ABCG2 inh	WT yeast gro inh	RAM network inh	ABCB1 inh	L major viab	RAM 5-FOA
COc1ccccc1N1CCN(C2CCN(C(=O)c3ccc(F)cc3)CC2)CC1	0	-2	1	0	-10	/
O=C(/C(=N/N=C/c1ccc(O)c(O)c1O)c1ccccc1)c1ccccc1	-10	3	17*	-2	-6	1
CCN(CC)C(=O)Cn1cc(C(=O)C(=O)NCc2ccco2)c2ccccc21	4	11	0	1	-4	/
O=C(Nc1ccc(Br)cc1)Nc1ccccc1F	2	6	6	0	3	/
O=C(Cn1cnc2scc(-c3ccc(Br)cc3)c2c1=O)N1CCOCC1	2	6	0	1	-4	/
CC(C)CNC(=O)c1c(N)n(/N=C/c2ccccn2)c2nc3ccccc3nc12	16	35	15*	1	-8	4
NC(N)=N/N=C/c1ccccc1	0	7	0	0	26	/
CS/C(=N\NC(N)=O)c1ccccc1	-1	-2	-1	0	48	/
CCOC(=O)c1cc(C(C)C)sc1NC(=O)COC(=O)CCS(=O)(=O)c1ccccc1	19	10	13*	1	-1	2
COc1ccc2c(c1)-c1c(ssc1=S)C(C)(C)N2	33	12	2	0	21	/
CCOC(=O)c1c(-c2cccc([N+](=O)[O-])c2)csc1NC(=O)CCCOc1ccccc1	20	-7	14*	1	4	3
COc1ccc(NS(=O)(=O)c2c(F)cc(F)c(Cl)c2F)cc1S(=O)(=O)N1CCCCC1	-6	-9	1	-1	-6	/
CC1(C)CC(Cc2nc(=S)[nH][nH]2)C(=O)O1 (stereo not drawn)	5	3	0	1	-4	/
Cc1ccc(NC(=O)Nc2cccn(Cc3c(F)cccc3Cl)c2=O)cc1	2	-2	1	0	3	/
COc1cc2c(cc1NC(=O)C(C)Sc1ccc(C)cc1)oc1ccccc12 (stereo not drawn)	3	13	14*	0	7	4
COc1cccc(OCCCOc2ccccc2C(C)C)c1	2	19	0	1	-1	/
O=C(N/N=C/c1ccc(Br)s1)c1c[nH]c2ccccc12	-1	-20	0	0	8	/
CCOc1ccc2nc(NC(=O)CSc3nc(-c4ccccc4)c(C#N)c(=O)[nH]3)sc2c1	-4	5	14*	-2	-5	4
Cc1ccc(/C=C2\SC(=S)N(C(Cc3ccccc3)C(=O)O)C2=O)cc1 (stereo not drawn)	9	-33	17*	0	35	10
CCOc1ccc(-c2c(C(=O)N/N=C/c3ccc(OC)cc3)nnn2-c2nonc2N)cc1	-1	-3	12*	0	-6	1
Cc1cc(C)c(NC(=O)CO/N=C2\CCCc3nonc32)c(C)c1	1	-3	-1	0	-4	/
O=C(COC(=O)CC(c1ccccc1)c1ccccc1)NCc1ccc(Cl)cc1	1	63*	13*	1	69*	4
Cc1ccc(C(=O)c2cc3ccccc3o2)cc1C	2	-23	15*	0	-1	3
Cc1cccc(NC(=O)C2CCCN2C(=O)Oc2ccccc2)c1C (stereo not drawn)	6	-16	12*	1	2	1
Cc1sc(NC(=O)CN(C)C2CCCCC2)nc1-c1ccc2c(c1)CCN2S(=O)(=O)c1ccccc1	1	3	3	1	45	/
O=C(c1ccco1)N1CCN(C(c2ccccc2Cl)c2nnnn2CC2CCCO2)CC1 (stereo not drawn)	0	6	1	1	8	/
Nc1c(C(=O)NCc2ccccc2)c2nc3ccccc3nc2n1CCCN1CCOCC1	14	83	1	2	41	/
CC1(C)CC(=O)C2=C(C1)c1c(ccc3ccccc13)NC2c1ccco1 (stereo not drawn)	/	14	16*	/	11	2
Cc1ccc(C(=O)c2ccccc2C(=O)OCC(=O)NCCc2ccc(Cl)cc2Cl)cc1	29	31	15*	2	5	3
CCCC(=O)Nc1ccc(N2CCOCC2)cc1	3	2	1	0	-5	/

Source: PubChem BioAssay (several laboratories)
